In the library only some 0.6% were active in any assay of this set; here they are far more common.
C-LANA FP – KSHV C-LANA DNA binding inhibition. 340,000 compounds, 0.078% hits. MBP-C-LANA/FAM-LBS DNA binding, fluorescence polarization. inhibition, % at 9 µM;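 active = highest replicate inhibition at or above 60% at 9 µM, even if other replicates fall short; inactive = all replicates below 60% inhibition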;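 note: 0% = neutral control wells and 100% = 4 µM acridine orange control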
Keap1 Nrf2 FP – Keap1-Nrf2 (human) interaction inhibition | 340,000 compounds, 0.15% hits | Keap1 Kelch-Nrf2 peptide fluorescence polarization, 1536-well | inhibition, % at 9.4 µM | Q14145 | AID 504523; in the data active = inhibition above about 12%; inconclusive = no clear call, values can overlap the other calls; inactive = below about 7.3%;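 note: human Keap1 Kelch domain with fluorescein labeled Nrf2 9mer peptide probe; 0% = neutral control wells and 100% = peptide positive control; higher means more block of Keap1 binding to Nrf2 peptide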
Tn6 DDE FP – inhibitors of Tn6 peptide binding to human fibrin DD(E); Fibrin DD(E) TRITC-Tn6 fluorescence polarization displacement; inhibition, % at 8.3 µM; 370,000 compounds, 0.21% hits;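 active = inhibition above a per-campaign cutoff: mean of compounds within control limits plus 3 SD, cut at about 15% in these data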;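 note: 0% = median of all compound wells on the plate and 100% = blocking peptide control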
Target sequence (P02675 whole entry, looked up): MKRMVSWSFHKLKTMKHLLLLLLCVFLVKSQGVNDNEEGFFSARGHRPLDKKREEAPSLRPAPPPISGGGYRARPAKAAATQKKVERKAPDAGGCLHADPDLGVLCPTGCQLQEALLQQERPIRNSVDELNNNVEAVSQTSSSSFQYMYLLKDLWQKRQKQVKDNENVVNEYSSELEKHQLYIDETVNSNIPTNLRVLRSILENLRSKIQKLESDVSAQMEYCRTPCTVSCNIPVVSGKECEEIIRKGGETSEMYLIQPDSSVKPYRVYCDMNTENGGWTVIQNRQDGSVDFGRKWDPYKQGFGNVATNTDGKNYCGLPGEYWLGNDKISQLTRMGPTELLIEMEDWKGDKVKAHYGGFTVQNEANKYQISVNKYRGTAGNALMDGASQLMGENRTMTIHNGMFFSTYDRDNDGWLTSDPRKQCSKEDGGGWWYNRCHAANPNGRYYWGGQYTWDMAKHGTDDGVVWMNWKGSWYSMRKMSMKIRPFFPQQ
DDE Tn7 FP inh – DD(E)-Tn7 binding inhibition, primary FP screen; P02675; FP displacement of FITC-Tn7 peptide from fibrin DD(E); 0% = median of compound wells per plate; inhibition, % at 8.3 µM; 370,000 compounds, 0.13% hits; AID 720508;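 active = inhibition above the mean of compounds falling within the control limits plus 3 SD of them, cut at about 14% in these data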;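 note: 0% = plate median of compound wells and 100% = 10 µM Aha-Tn7 peptide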
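Measure: % inhibition scaled between sample-field median and high-control FP; Test system: human fibrin DD(E); Quantity: 2 µM final DD(E) protein; Doses: one dose, 8.3 µM nominal; Schedule: compound with protein 10 min, then 3 h after probe, room temperature; Detection: fluorescence polarization; Medium: Tris buffer with calcium and detergent, pH 7.8.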
Rtt109 HAT inh – inhibitors of Candida albicans Rtt109/Vps75 histone acetyltransferase; Q5AAJ8; purified Rtt109/Vps75, ThioGlo CoA-SH fluorescence, 4 h; inhibition, % at 34.9 µM; 330,000 compounds, 0.16% hits;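 active = inhibition of at least 50% in every replicate; inconclusive = best replicate reaches 50% inhibition but some replicates fall short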
Keap1 Kelch bind – Keap1 (human) Kelch domain binding. AID 651823. 400 compounds, 8% hits. Keap1 Kelch thermal shift, delta Tm; stronger effect = higher value. max delta Tm, degrees C. shares compounds with Keap1 Nrf2 FP; in the data active = max delta Tm above about 0.48 degrees C
Dye-only ctr – dye artifact in Keap1 thermal shift counter-screen | delta Tm, degrees C (no concentration beside the values) | 140 tested, under 10 active | Sypro Orange dye-only thermal melt, no protein, delta Tm; top dose 26 µM | shares compounds with Keap1 Nrf2 FP;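 active = at highest dose tested, delta Tm positive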
Numbers without * were called inactive; ? = inconclusive; · = not tested or not shown.

SMILES | C-LANA FP | Keap1 Nrf2 FP | Tn6 DDE FP | DDE Tn7 FP inh | Rtt109 HAT inh | Keap1 Kelch bind | others
CCCCN(C(=O)CC1CCCCC1)c1c(N)n(CC(C)C)c(=O)[nH]c1=O | · | 49.8* | -8.6 | 1.8 | 3.5 | -0.14
COc1ccc(Br)cc1CNCC1CCCO1 (stereo unspecified) | 18.9 | 35.7* | -3.9 | 2.9 | 3.4 | -0.18
COc1cc(NC(=O)CSc2nc3ccccc3cc2C)c(C(=O)O)cc1OC | 0.9 | -3.6 | 4.0 | -4.3 | -1.5 | ·
CCOC(=O)N1CCN(Cc2ccccc2Cl)CC1 | -2.2 | 14.5* | -5.5 | -7.4 | 1.1 | -0.17
COCCCNc1nc(N)c([N+](=O)[O-])c(Nc2cc(OC)ccc2OC)n1 | 15.6 | 37.8* | -2.4 | -7.0 | -3.0 | -0.08
COc1cc(C2C(C#N)=C(N)OC3=C2C(=O)CC(C)(C)C3)c([N+](=O)[O-])cc1OC (stereo unspecified) | 8.3 | 3.2 | 4.4 | -6.2 | -5.0 | ·
Cc1ccc(C(=O)N/C(=C\c2ccc(-c3ccccc3[N+](=O)[O-])o2)C(=O)NCCCN(C)C)cc1 | 32.3 | 13.9* | -7.2 | 4.8 | -2.3 | 0.02
COc1ccc(-n2c(=S)[nH]c3cc(C(=O)Nc4cccc(C)c4)ccc3c2=O)cc1 | 0.4 | -1.6 | -15.2 | 0.3 | -5.1 | ·
CCOc1ccc(OCC)c(S(=O)(=O)N2CCCCC2)c1 | -0.2 | -3.4 | -3.8 | -0.1 | 7.6 | ·
C[C@H](CO)N1C[C@H](C)[C@@H](CN(C)C(=O)NC2CCCCC2)Oc2ccc(NS(=O)(=O)c3cn(C)cn3)cc2C1=O | 0.3 | 1.8 | 4.1 | -4.8 | -6.1 | ·
O=C(CCCCl)NC(=S)Nc1ccc(N2CCOCC2)cc1 | 14.6 | 32.8* | -1.8 | -7.8 | 5.8 | -0.14 | Dye-only ctr=-22
Cc1oc2c(cc(NS(=O)(=O)c3ccc(C(C)C)cc3)c3ccccc32)c1C(=O)O | 34.9 | 20.4* | -2.0 | -3.5 | 9.7 | 0.52*
CCN(CC)S(=O)(=O)c1ccc(C(=O)OCCN2C(=O)c3cccc4c(N5CCOCC5)ccc(c34)C2=O)cc1 | 30.7 | 27.1* | -1.4 | 2.5 | 4.5 | 0.07
CCN(CC)c1ccc(C2Nc3cccc4cccc(c34)N2)cc1 | 24.9 | 26.4* | -12.1 | 1.0 | -0.4 | -0.02
CN(C)c1ccc2cc(S(=O)(=O)O)cc(O)c2c1 | 54.0 | 12.0* | -12.2 | -0.3 | 4.4 | 1.32
O=C(Cc1ccc(S(=O)(=O)N2CCOCC2)s1)Nc1nc2c(s1)CCCC2 | 17.7 | 17.6* | -2.4 | -4.1 | -9.6 | 0.08
Cc1nc(-c2ccc(S(=O)(=O)N3CCN(C4c5ccccc5-c5ccccc54)CC3)s2)cs1 | 0.7 | -2.3 | -0.8 | -0.1 | 0.7 | ·
CCN=C1S/C(=C/c2cc(C)n(-c3ccc(Cl)cc3F)c2C)C(=O)N1CC | · | · | -2.4 | 1.7 | · | ·
CC(Sc1nc2ccccc2s1)C(=O)Nc1nnc(C(C)C)s1 (stereo unspecified) | 81.3* | 70.6* | · | · | -3.4 | -0.04
CC1(C)CC(=O)C2=C(C1)OC(N)=C(C#N)[C@@H]2c1ccccc1[N+](=O)[O-] | 35.8 | 39.2* | -6.6 | 10.8 | -9.1 | -0.02 | Dye-only ctr=-27.8
CC(C)NC(=O)N(C)C[C@H]1Oc2ccc(NS(=O)(=O)c3cn(C)cn3)cc2C(=O)N([C@H](C)CO)C[C@@H]1C | 21.7 | 28.9* | 3.1 | 1.9 | 0.3 | -0.11
O=[N+]([O-])c1cc(C(F)(F)F)ccc1NC1CCN(Cc2ccccc2)CC1 | 28.6 | 43.2* | 5.8 | -5.1 | 12.7 | -0.06 | Dye-only ctr=-21.6
COc1ccccc1CNC(=O)c1ccccc1NS(C)(=O)=O | -1.1 | 20.5* | -4.7 | -3.2 | 1.5 | -0.13
CCN(CC)c1ccc(C=NNC(=O)c2cc(-c3ccc(C)c(C)c3)n[nH]2)c(O)c1 | · | · | 6.6 | 4.7 | · | ·
CCc1ccc(NC(=O)C(C)OC(=O)c2cc(=O)[nH]c3ccc(S(=O)(=O)Nc4ccc(F)cc4)cc23)cc1 (stereo unspecified) | -0.7 | 0.0 | -0.9 | 7.9 | 4.2 | ·
SMILES | C-LANA FP | Keap1 Nrf2 FP | Tn6 DDE FP | DDE Tn7 FP inh | Rtt109 HAT inh | Keap1 Kelch bind | others
CSCCCNC(=O)C1CCN(S(=O)(=O)c2ccc3[nH]c(=O)oc3c2)CC1 | · | · | -0.3 | 0.5 | · | ·
CN(CC(=O)Nc1cc(C(F)(F)F)ccc1-n1cncn1)Cc1ccccc1N1CCOCC1 | 18.9 | 41.4* | 0.0 | -5.2 | -2.2 | -0.16 | Dye-only ctr=-27.5
COc1ccccc1CNC(=O)C[C@H]1CC[C@H]2[C@@H](COc3ccc(NC(=O)Nc4ccccc4)cc3C(=O)N2C)O1 | · | · | -7.3 | -2.0 | · | ·
C[N+]1=C(/C=C/Nc2ccccc2Cl)C(C)(C)c2ccccc21 | -2.7 | -16.6 | 6.8 | 2.5 | -14.8 | ·
N=c1c(C(=O)NCc2ccc(F)cc2)cc2c(=O)n3ccccc3nc2n1Cc1cccnc1 | 23.3 | 13.1* | 6.9 | 1.2 | · | -0.04 | Dye-only ctr=-22.5
COc1ccccc1NC(=O)C(C)OC(=O)C1COc2ccccc2O1 (stereo unspecified) | 9.7 | 21.9* | 1.7 | 5.4 | 4.9 | -0.1
COc1[nH]c(/N=C/c2ccccc2)c(C#N)c1C#N | 101.9* | 77.7* | 38.0* | 5.8 | 5.3 | -0.04
Cc1cc(C)c(S(C)(=O)=O)c(=O)[nH]1 | 0.2 | -3.9 | 4.5 | 9.8 | 2.7 | ·
COc1ccccc1CNC(=O)c1ccc(NS(C)(=O)=O)cc1 | -2.2 | -2.0 | 8.0 | 4.8 | 9.2 | ·
CCC(Sc1nc2ccccc2s1)C(=O)Nc1nnc(C)s1 (stereo unspecified) | -0.5 | -6.2 | 2.8 | -2.3 | -2.8 | ·
NC(=O)C1CCN(C2=C(Cl)C(=O)c3ccccc3C2=O)CC1 | -1.0 | 14.1* | -13.1 | -6.2 | -5.6 | 0.14
CC1(C)CC(=O)C(N=Nc2cc(C(F)(F)F)ccc2Cl)=C(O)C1 | -0.3 | 2.2 | -6.2 | -6.2 | -7.6 | ·
Cc1cc(NC(=O)COC(=O)c2nccnc2N)n(-c2ccccc2)n1 | 2.4 | -4.9 | 4.1 | -5.5 | -1.8 | ·
COc1cc(NS(=O)(=O)c2ccc(NC(=S)NC(=O)/C=C/c3ccco3)cc2)ncn1 | 34.3 | 16.5* | 4.8 | -1.3 | 0.5 | 0.83*
C=CCN1C(=O)[C@H](CC(=O)NCc2ccccc2)[C@@]2(C(=O)OCC)CCCC=C12 | · | · | 2.2 | 4.1 | · | ·
Brc1ccc(CNCC2CCCO2)cc1 (stereo unspecified) | 1.2 | 0.1 | -5.4 | -3.9 | -4.5 | ·
CCOC(=O)c1c(C)[nH]c(C(=O)COC(=O)c2cccnc2Cl)c1C | 10.7 | 24.9* | -2.9 | -3.7 | -19.2 | -0.07 | Dye-only ctr=-26.5
CCN1C(=O)c2cccc3c(N)ccc(c23)C1=O | 38.3 | 38.5* | 6.6 | 32.2* | -22.3 | -0.2
Cc1cccc(C)c1NC(=O)[C@H]1CC(=O)O[C@@H]1c1ccccc1 | · | · | -2.5 | 0.4 | · | ·
Cc1ccc(NC(=S)N2CCN(Cc3ccccc3)CC2)cc1 | -0.1 | 1.2 | 4.8 | -1.6 | 0.9 | ·
Cc1nnsc1C(=O)N1CCN(c2ccc(F)cc2)CC1 | 11.2 | 13.9* | 3.9 | -1.3 | 1.9 | -0.15
Clc1cccc(OCCN2CCNCC2)c1 | -0.7 | -5.1 | 3.8 | 1.2 | -2.3 | ·
COc1ccc(Nc2nc3ccccc3nc2-n2nc(C)cc2C)cc1 | 13.7 | 42.6* | 8.4 | 3.0 | -60.7 | -0.16
CC(C)COc1ccc(/C=C2/Sc3ccccc3C2=O)cc1 | 4.7 | 5.0 | -7.7 | -1.4 | -3.3 | ·
O=Nc1c(O)ccc2cc(S(=O)(=O)O)ccc12 | 5.0 | 4.7 | · | · | 7.1 | ·

Screening results (PubChem)
